Activity calls are given as the source filed them. No cut-off for these calls is given here.
Assays:
[1] = tested on: A549; experiment: Induction of apoptosis in human A549 cells assessed as early apoptotic cells at 2 uM after 24 hrs by Annexin-V/PI staining based flow cytometry analysis (reference value: 1.15%); assay type: functional
[2] = tested on: A549; experiment: Antitumor activity against ip dosed human A549 cells xenografted in Balb/c mouse assessed as inhibition of tumor growth administered once every two days for 32 days measured for every 2 days; assay type: functional, organism-based
Method in brief: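 Female BALB/c nude mice, 5-6 weeks old, injected in the flank with 6×10^6 A549 cells in 0.1 mL ice-cold PBS. After two weeks, tumours averaging 90 mm³ were allocated by volume to 5 groups of n = 8. Drugs in DMSO were given ip once every two days, 16 doses in total; a DMSO vehicle group served as control. Tumour volume (L×S²/2) and body weight were recorded every two days; mice were killed on day 32.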

[3] = tested on: A549; experiment: Antiproliferative activity against human A549 cells assessed as reduction in cell viability after 24 hrs by MTT assay; assay type: functional, cell-based; details: A549, 24 h
[4] = tested on: A549; experiment: Induction of apoptosis in human A549 cells assessed as viable cells at 4 uM after 24 hrs by Annexin-V/PI staining based flow cytometry analysis (reference value: 91.4%); assay type: functional; details: A549, 24 h, read-out: Activity
Method in brief: (§1)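 A549 cells seeded overnight at 37 °C, 5% CO2, then exposed to 0, 2, 4, 8 or 12 µM for 24 h (dose series) or 8 µM for 0, 12, 24, 36 h (time series). Harvested, PBS-washed, stained with Annexin V-FITC and PI in binding buffer 15 min at room temperature in the dark, analysed by flow cytometry; three independent experiments.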

[5] = tested on: A549; experiment: Antitumour activity in ip dosed Balb/c mouse xenografted with human A549 cells assessed as increase in mouse survival at 2 to 4 mg/kg, ip administered once every two days for 32 days; assay type: functional, organism-based
[6] = tested on: A549; experiment: Induction of apoptosis in human A549 cells assessed as necrotic cells after at 8 uM 24 hrs by Annexin-V/PI staining based flow cytometry analysis (reference value: 2.98%); assay type: functional; method in brief: as §1
[7] = tested on: A549; experiment: Cell cycle arrest in human A549 cells assessed as accumulation at S phase at 4 uM after 24 hrs by RNAse A/ PI staining based flow cytometric analysis (reference value: 17.23%); assay type: functional
Method in brief: (§2)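 A549 cells at 5.0×10^4 per well were grown 12 h at 37 °C. Treatment was 0, 2, 4 or 8 µM for 24 h, or 8 µM for 0, 12, 24 or 36 h. Cells were fixed in 70% ethanol at −20 °C for at least 12 h, then stained in PBS with 0.1 mg/mL RNase A and 5 µg/mL PI. At least 10,000 events per sample were collected by flow cytometry to give G0/G1, S and G2/M percentages.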

[8] = tested on: A549; experiment: Induction of apoptosis in human A549 cells assessed as late apoptotic cells at 2 uM after 24 hrs by Annexin-V/PI staining based flow cytometry analysis (reference value: 5.69%); assay type: functional
[9] = tested on: A549; experiment: Induction of apoptosis in human A549 cells assessed as low mitochondrial membrane potential at 4 uM after 12 hrs by JC-1 staining-based flow cytometric analysis (reference value: 6.3%); assay type: functional
[10] = tested on: A549; experiment: Cell cycle arrest in human A549 cells assessed as accumulation at G2/M phase at 8 uM after 12 hrs by RNAse A/ PI staining based flow cytometric analysis (reference value: 12.65%); assay type: functional; method in brief: as §2
[11] = tested on: A549; experiment: Induction of apoptosis in human A549 cells assessed as early apoptotic cells at 12 uM after 24 hrs by Annexin-V/PI staining based flow cytometry analysis (reference value: 1.15%); assay type: functional
[12] = tested on: MCF7; experiment: Antiproliferative activity against human MCF7 cells assessed as reduction in cell viability after 24 hrs by MTT assay; assay type: functional, cell-based; details: MCF7, 24 h
Method in brief: (§3)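 MTT colorimetric assay. Cells in log phase in medium with 10% FBS were seeded at 10⁴ cells/well and left overnight at 37 °C, 5% CO₂ to reattach. Compounds were added at 0.1, 1, 10 and 100 μM in 10% FBS for 24 h. IC50 reported as mean ± SD of three independent experiments.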

[13] = tested on: A549; experiment: Induction of apoptosis in human A549 cells assessed as viable cells at 8 uM after 24 hrs by Annexin-V/PI staining based flow cytometry analysis (reference value: 91.4%); assay type: functional; details: A549, 24 h, read-out: Activity; method in brief: as §1
[14] = Cytotoxicity against human LO2 cells assessed as reduction in cell viability after 24 hrs by MTT assay; assay type: cell-based, L02; method in brief: as §3
[15] = tested on: A549; experiment: Induction of apoptosis in human A549 cells assessed as viable cells at 8 uM after 36 hrs by Annexin-V/PI staining based flow cytometry analysis (reference value: 88.4%); assay type: functional; details: A549, 36 h, read-out: Activity; method in brief: as §1
[16] = tested on: A549; experiment: Cell cycle arrest in human A549 cells assessed as accumulation at G2/M phase at 4 uM after 24 hrs by RNAse A/ PI staining based flow cytometric analysis (reference value: 9.47%); assay type: functional; method in brief: as §2
[17] = tested on: A549; experiment: Induction of apoptosis in human A549 cells assessed as necrotic cells after at 8 uM 36 hrs by Annexin-V/PI staining based flow cytometry analysis (reference value: 2.98%); assay type: functional; method in brief: as §1
[18] = tested on: A549; experiment: Induction of apoptosis in human A549 cells assessed as reduction in caspase-9 expression at 2 to 8 uM after 24 hrs by Western blot analysis; assay type: functional, cell-based
Method in brief: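 A549 cells in 6-well plates were lysed in RIPA buffer with protease inhibitors on ice for 30 min and cleared at 4 °C. Protein was quantified by BCA, run on SDS-PAGE and transferred to PVDF. Membranes were blocked with milk, probed with primary antibody (1:1000) overnight at 4 °C, then secondary antibody (1:3000-1:5000) 1 h at RT. Detection by ECL; band densitometry normalised to GAPDH (β-actin also used). Three independent experiments.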

[19] = tested on: A549; experiment: Cell cycle arrest in human A549 cells assessed as accumulation at G1 phase at 8 uM after 24 hrs by RNAse A/ PI staining based flow cytometric analysis (reference value: 73.30%); assay type: functional; method in brief: as §2
[20] = tested on: A549; experiment: Cell cycle arrest in human A549 cells assessed as accumulation at G1 phase at 8 uM after 24 hrs by RNAse A/ PI staining based flow cytometric analysis (reference value: 67.69%); assay type: functional; method in brief: as §2
[21] = tested on: A549; experiment: Cell cycle arrest in human A549 cells assessed as accumulation at G1 phase at 4 uM after 24 hrs by RNAse A/ PI staining based flow cytometric analysis (reference value: 73.30%); assay type: functional; method in brief: as §2
[22] = tested on: A549; experiment: Cell cycle arrest in human A549 cells assessed as accumulation at G2/M phase at 8 uM after 24 hrs by RNAse A/ PI staining based flow cytometric analysis (reference value: 9.47%); assay type: functional; method in brief: as §2
[23] = tested on: A549; experiment: Induction of apoptosis in human A549 cells assessed as early apoptotic cells at 8 uM after 24 hrs by Annexin-V/PI staining based flow cytometry analysis (reference value: 2.02%); assay type: functional
[24] = tested on: A549; experiment: Induction of apoptosis in human A549 cells assessed as late apoptotic cells at 12 uM after 24 hrs by Annexin-V/PI staining based flow cytometry analysis (reference value: 5.69%); assay type: functional
[25] = tested on: A549; experiment: Induction of apoptosis in human A549 cells assessed as viable cells at 2 uM after 24 hrs by Annexin-V/PI staining based flow cytometry analysis (reference value: 91.4%); assay type: functional; details: A549, 24 h, read-out: Activity; method in brief: as §1
[26] = tested on: A549; experiment: Cell cycle arrest in human A549 cells assessed as accumulation at S phase at 2 uM after 24 hrs by RNAse A/ PI staining based flow cytometric analysis (reference value: 17.23%); assay type: functional; method in brief: as §2

- IC50 [3]: 4.37 µM
- IC50 [12]: 8.9 µM
Compound: CC(C)=CC[C@@H](OC(=O)/C=C\C(=O)c1ccc(F)cc1)C1=CC(=O)c2c(O)ccc(O)c2C1=O
- Activity [1]: 4.62%
- Activity [2]: Dose-dependent effect
- viability at 4 µM [4]: 71.7%
- Activity [5]: Active
- Activity [6]: 3.72%
- Activity [7]: 19.8%
- Activity [8]: 9.45%
- Activity [9]: 27.9%
- Activity [10]: 19.4%
- Activity [11]: 42.6%
- viability at 8 µM [13]: 30.6%
- CC50 at 24 h [14]: 89.2 µM
- viability at 8 µM [15]: 12.2%
- Activity [16]: 21.03%
- Activity [17]: 3%
- Activity [18]: Active
- Activity [19]: 47.33%
- Activity [20]: 42.59%
- Activity [21]: 59.17%
- Activity [22]: 33.01%
- Activity [23]: 31.7%
- Activity [24]: 38.1%
- viability at 2 µM [25]: 83.7%
- Activity [26]: 22.93%

From ChEMBL document CHEMBL4406881, “Design, synthesis and biological evaluation of benzoylacrylic acid shikonin ester derivatives as irreversible dual inhibitors of tubulin and EGFR” (Bioorg Med Chem, 2019)
